Consider four molecules from ChEMBL document CHEMBL1156308 (J Med Chem, 2010).

The nature of data set [1]: Biodistribution in baboon liver at 340 mg, iv after 60 mins. The format is ADME, organism-based. As to conditions: papio hamadryas, read-out: Drug uptake. In short, it runs like this:
(§1)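 Four anesthetized baboons were given ketamine 10 mg/kg i.m., with anesthesia held on O2, N2O and isoflurane 1–4%. They received a micro dose of the [11C]-labeled drug i.v. via a radial arm vein, followed by torso PET. TACs came from manually drawn organ ROIs and are reported as %ID/cc. µg/ml values were estimated from a 20 mg/kg dose and a 17 kg baboon, assuming the signal is intact drug.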

Data set [2] can be described thus: Biodistribution in baboon kidney medulla at 340 mg, iv after 90 mins. The format is ADME, organism-based. The following applies: papio hamadryas, read-out: Drug uptake. The procedure, abridged:
as §1

Data set [3] can be described thus: Biodistribution in baboon kidney medulla at 340 mg, iv after 15 mins. The format is ADME, organism-based. As to conditions: papio hamadryas, read-out: Drug uptake. The procedure, abridged:
as §1

Data set [4] in a line: Biodistribution in baboon liver at 340 mg, iv after 15 mins. The format is ADME, organism-based. The following applies: papio hamadryas, read-out: Drug uptake. The procedure, abridged:
as §1

A short description of data set [5]: Biodistribution in baboon whole brain at 340 mg, iv after 90 mins. The format is ADME, organism-based. The following applies: papio hamadryas, read-out: Drug uptake. The procedure, abridged:
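Brain PET ran 90 min after i.v. [11C]-labelled drug in anaesthetised baboons. Whole-brain regions of interest gave time-activity curves in %ID/cc. µg/ml values were estimated from baboon weight (17 kg) and the recommended human daily dose per kg, assuming signal comes from intact drug.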

Data set [6] can be described thus: Biodistribution in baboon lung at 340 mg, iv after 90 mins. The format is ADME, organism-based. As to conditions: papio hamadryas, read-out: Drug uptake. In short, it runs like this: as §1
Data set [7] in a line: Biodistribution in baboon plasma at 340 mg, iv after 60 mins. The format is ADME, organism-based. As to conditions: papio hamadryas, read-out: Drug uptake. The procedure, abridged:
(§2)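 Anaesthetised baboons received [11C]-labelled drug i.v. (radial arm vein) by PET protocol. Arterial blood was drawn from a popliteal catheter every 5 s for 2 min, then at 2–90 min. Plasma activity is given as %ID/cc. µg/ml values were estimated from the human daily dose per kg scaled to a 17 kg baboon, assuming signal comes from intact drug.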

Data set [8] can be described thus: Biodistribution in baboon kidney cortex at 340 mg, iv after 15 mins. The format is ADME, organism-based. The following applies: papio hamadryas, read-out: Drug uptake. In short, it runs like this:
as §1

A short description of data set [9]: Biodistribution in baboon lung at 340 mg, iv after 60 mins. The format is ADME, organism-based. The following applies: papio hamadryas, read-out: Drug uptake. The procedure, abridged: as §1
The nature of data set [10]: Biodistribution in baboon heart at 340 mg, iv after 90 mins. The format is ADME, organism-based. The following applies: papio hamadryas, read-out: Drug uptake. In short, it runs like this:
as §1

The nature of data set [11]: Biodistribution in baboon liver at 340 mg, iv after 30 mins. The format is ADME, organism-based. The following applies: papio hamadryas, read-out: Drug uptake. The procedure, abridged: as §1
Data set [12] can be described thus: Biodistribution in baboon plasma at 340 mg, iv after 15 mins. The format is ADME, organism-based. The following applies: papio hamadryas, read-out: Drug uptake. In short, it runs like this: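 Anesthetised baboons (ketamine 10 mg/kg i.m.; oxygen, nitrous oxide and isoflurane 1–4% during scanning) got a micro dose of [11C]-labelled drug i.v. via a radial arm vein; arterial blood was sampled serially over 90 min. Plasma %ID/cc was converted to µg/ml from the listed dose over a 17 kg baboon, assuming the signal is intact drug.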

The nature of data set [13]: Biodistribution in baboon kidney cortex at 340 mg, iv after 90 mins. The format is ADME, organism-based. As to conditions: papio hamadryas, read-out: Drug uptake. The procedure, abridged: as §1
The nature of data set [14]: Biodistribution in baboon liver at 340 mg, iv after 90 mins. The format is ADME, organism-based. As to conditions: papio hamadryas, read-out: Drug uptake. The procedure, abridged:
as §1

Data set [15] can be described thus: Biodistribution in baboon whole brain at 340 mg, iv after 60 mins. The format is ADME, organism-based. The following applies: papio hamadryas, read-out: Drug uptake. The procedure, abridged: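 Baboons were anesthetized with ketamine 10 mg/kg i.m., then maintained on O2, N2O and isoflurane 1–4%. The [11C]-labeled drug was given i.v. as a micro dose through a radial arm vein. PET was acquired for 90 min. Whole-brain ROI time-activity curves were read in %ID/cc, and µg/ml was estimated assuming a 20 mg/kg dose, a 17 kg baboon and signal from intact drug.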

Data set [16] is described as follows: Biodistribution in baboon heart at 340 mg, iv after 60 mins. The following applies: papio hamadryas, read-out: Drug uptake. The format is ADME, organism-based. In short, it runs like this: as §1
A short description of data set [17]: Biodistribution in baboon kidney medulla at 340 mg, iv after 60 mins. The format is ADME, organism-based. As to conditions: papio hamadryas, read-out: Drug uptake. The procedure, abridged:
as §1

Data set [18] is described as follows: Biodistribution in baboon kidney medulla at 340 mg, iv after 30 mins. The format is ADME, organism-based. As to conditions: papio hamadryas, read-out: Drug uptake. The procedure, abridged: as §1
The nature of data set [19]: Biodistribution in baboon kidney cortex at 340 mg, iv after 30 mins. The following applies: papio hamadryas, read-out: Drug uptake. The format is ADME, organism-based. In short, it runs like this:
as §1

A short description of data set [20]: Biodistribution in baboon whole brain at 340 mg, iv after 30 mins. The format is ADME, organism-based. As to conditions: papio hamadryas, read-out: Drug uptake. The procedure, abridged: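 Brain PET was acquired for 90 min after i.v. [11C]-labeled drug in anesthetized baboons (ketamine 10 mg/kg i.m.; O2/N2O/isoflurane 1–4%). The whole-brain ROI TAC is reported as %ID/cc. µg/ml was estimated assuming a 20 mg/kg dose, a 17 kg baboon, and that the signal is intact drug. Arterial blood was sampled over 90 min.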

A short description of data set [21]: Biodistribution in baboon heart at 340 mg, iv after 30 mins. The format is ADME, organism-based. As to conditions: papio hamadryas, read-out: Drug uptake. In short, it runs like this:
as §1

The nature of data set [22]: Biodistribution in baboon heart at 340 mg, iv after 15 mins. The following applies: papio hamadryas, read-out: Drug uptake. The format is ADME, organism-based. In short, it runs like this: as §1
The nature of data set [23]: Biodistribution in baboon lung at 340 mg, iv after 15 mins. The format is ADME, organism-based. The following applies: papio hamadryas, read-out: Drug uptake. In short, it runs like this: as §1
A short description of data set [24]: Biodistribution in baboon plasma at 340 mg, iv after 90 mins. The format is ADME, organism-based. The following applies: papio hamadryas, read-out: Drug uptake. In short, it runs like this: as §2
A short description of data set [25]: Biodistribution in baboon kidney cortex at 340 mg, iv after 60 mins. The format is ADME, organism-based. The following applies: papio hamadryas, read-out: Drug uptake. In short, it runs like this:
as §1

Data set [26] in a line: Biodistribution in baboon plasma at 340 mg, iv after 30 mins. The format is ADME, organism-based. The following applies: papio hamadryas, read-out: Drug uptake. The procedure, abridged: as §2
A short description of data set [27]: Biodistribution in baboon lung at 340 mg, iv after 30 mins. The format is ADME, organism-based. The following applies: papio hamadryas, read-out: Drug uptake. In short, it runs like this: as §1
The nature of data set [28]: Biodistribution in human CSF at 8.5 mg/kg, po after 2 hrs. The following applies: read-out: Drug uptake. On the set-up: dose 8.5 mg/kg, route oral. The format is ADME, organism-based, Cerebrospinal fluid.
Data set [29] can be described thus: Plasma protein binding in baboon. The format is ADME, cell-free. The following applies: papio hamadryas, read-out: PPB (converted). In short, it runs like this:
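[11C]-labelled drug was incubated 10 min at room temperature in pooled plasma from at least 4 baboons. Total radioactivity was counted, then the sample was ultrafiltered by centrifugation (10 min) and the filtrate counted. Result is expressed as % free fraction in plasma.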

Data set [30] can be described thus: Biodistribution in human CSF at 108.7 mg, po after 1 hr. As to conditions: read-out: Drug uptake. The format is ADME, organism-based, Cerebrospinal fluid.
Data set [31] can be described thus: Biodistribution in ip dosed cat brain. The format is ADME, organism-based, Felis catus. The following applies: in vivo.
Data set [32] in a line: Lipophilicity, log D of the compound. The format is physicochemical. The following applies: octanol/water.

The structures appear in SMILES notation.

As to `N[11C](=O)c1cnccn1`, the concentration at 1 h in [1] is 22000 ng/mL; in [7] it was 11200 ng/mL; in data set [9], 22200 ng/mL; in [15], 15700 ng/mL; in data set [16] it was 57600 ng/mL; in data set [17], 343000 ng/mL. Further, in [25], the concentration at 1 h came to 12600 ng/mL. The concentration at 1.5 h was 229000 ng/mL in data set [2]; 13700 ng/mL in data set [5]; 18600 ng/mL in [6]; 59500 ng/mL in data set [10]; 9930 ng/mL in data set [13]; 19200 ng/mL in data set [14]. Moreover, the concentration at 1.5 h in [24] is 9040 ng/mL. The concentration at 0.25 h in data set [3] came out at 617000 ng/mL; in [4], 36100 ng/mL; in data set [8] it was 20500 ng/mL; in data set [12], 22000 ng/mL; in [22], 67800 ng/mL; in [23] it was 35000 ng/mL. Besides, the concentration at 0.5 h in data set [11] came to 27000 ng/mL; in [18], 474000 ng/mL; in data set [19], 16600 ng/mL; in data set [20], 21000 ng/mL; in [21], 61500 ng/mL; in data set [26], 14600 ng/mL. Moreover, in [27], the concentration at 0.5 h came to 26500 ng/mL.
For the molecule `NNC(=O)c1ccncc1` [ISONIAZID], the concentration at 2 h in data set [28] was 1900 ng/mL. For the same molecule, the fraction unbound in data set [29] was 0.0537. For the same molecule, in data set [30], the concentration at 1 h is 310 ng/mL. Moreover, the Drug uptake in [31] was determined as 0.02 µg/g.
On to `NC(=O)c1cnccn1` [PYRAZINAMIDE], for which the logD in data set [32] is listed as -0.41. In addition, in data set [29], the fraction unbound is 0.0868.
On to `CO[C@H]1/C=C/O[C@@]2(C)Oc3c(C)c(O)c4c(O)c(c(/C=N/N5CCN(C)CC5)c(O)c4c3C2=O)NC(=O)/C(C)=C\C=C\[C@H](C)[C@H](O)[C@@H](C)[C@@H](O)[C@@H](C)[C@H](OC(C)=O)[C@@H]1C` [RIFAMPIN], for which the fraction unbound in data set [29] was 0.727.

As usually defined, the logD is the decadic logarithm of the distribution of all forms, ionised or not, between an organic phase and buffer at a given pH. High values mean higher lipophilicity, low ones lower lipophilicity.
